Activity calls are given as the source filed them. No cut-off for these calls is given here.
How the values were obtained:
[1] = Antiinflammatory activity against Sprague-Dawley rat neutrophils assessed as inhibition of fMLP/cytochalasin B-induced lysozyme release; type: functional, cell-based; settings: Neutrophil
Method in brief: (§1)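 Rat (Sprague-Dawley) peripheral blood neutrophils incubated with test compound 5 min at 37 °C, then stimulated with fMLP (0.3 μM)/cytochalasin B (5 μg/ml) for 45 min. β-Glucuronidase and lysozyme measured in supernatant. Compound stocks in DMSO; final DMSO <0.5% (v/v). Means ± SE of at least three separate experiments.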

[2] = Antiinflammatory activity against Sprague-Dawley rat neutrophils assessed as inhibition of fMLP/cytochalasin B-induced beta-glucuronidase release; type: functional, cell-based; settings: Neutrophil; method in brief: as §1
Neutrophil = test: Inhibition of fMLP-induced superoxide generation in Sprague-Dawley rat neutrophils; type: functional, cell-based
Method in brief: (§2)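 Sprague-Dawley rat peripheral blood neutrophils preincubated with compound 5 min at 37 °C, then stimulated 30 min with fMLP (0.3 μM)/CB (5 μg/mL) or PMA (3 nM) in presence of cytochrome c. Superoxide quantified as superoxide dismutase-inhibitable cytochrome c reduction. Final DMSO <0.5% (v/v). IC50 as means ± SE, at least three separate experiments.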

Rattus norvegicus [3] = organism: Rattus norvegicus; test: Inhibition of PMA-induced superoxide generation in Sprague-Dawley rat neutrophils; type: functional; settings: Neutrophil; method in brief: as §2
RAW264.7 [4] = test: Inhibition of LPS-induced nitric oxide accumulation in mouse RAW264.7 cells; type: functional, cell-based
Method in brief: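 RAW 264.7 macrophages grown in DMEM with 5% FBS at 37 °C, 5% CO2, and stimulated with LPS. Nitrite accumulated in medium read with Griess reagent (sulfanilamide/N-(1-naphthyl)ethylenediamine in phosphoric acid, 5 min) at OD550 against sodium nitrite standard in culture medium. IC50 as means ± SE of at least three experiments.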

RAW264.7 [5] = test: Cytotoxicity against mouse RAW264.7 cells up to 10 uM after 24 hrs by methylene blue assay; type: cell-based; settings: raw264.7, 24 h
Method in brief: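 RAW 264.7 cells seeded at 2×10^5 cells/well, given LPS plus various compound concentrations for 24 h. Stained with 1% methylene blue for 40 min, washed, dye released with 1% sarcosyl for 4 h, absorbance read at 570 nm. LPS-treated cells without compound set as 100% survival.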

RAW264.7 [6] = test: Inhibition of LPS-induced iNOS protein expression in mouse RAW264.7 cells after 2 hrs by Western blot; type: functional, cell-based
Method in brief: (§3)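 RAW 264.7 cells (5×10^5 cells/well) pretreated with compound 2 h, then stimulated with LPS 0.1 μg/mL for 24 h. Lysed in RIPA buffer, protein measured by Bradford, 15 μg run on 8% SDS–PAGE and immunoblotted for iNOS with ECL detection. Bands quantified densitometrically relative to β-actin.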

RAW264.7 [7] = test: Inhibition of LPS-induced iNOS protein expression in mouse RAW264.7 cells at 5 uM after 2 hrs by Western blot; type: functional, cell-based; method in brief: as §3
Rattus norvegicus [8] = test: Inhibition of iNOS mRNA expressing in cecal ligation and puncture Sprague-Dawley rat model at 10 mg/kg, ip treated 1 hr before surgery measured after 24 hrs of surgery by PCR amplification; type: functional; settings: route intraperitoneal
Method in brief: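 Sprague-Dawley rats aged 6–8 weeks, 3–4 per group, given compound or hydrocortisone 10 mg/kg by intraperitoneal injection 1 h before cecal ligation and puncture. Resuscitated with 1 mL normal saline after surgery; sham animals handled identically. Lung tissue collected 24 h post-surgery; iNOS mRNA band intensities normalized to GAPDH.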

Rattus norvegicus [9] = test: Inhibition of sepsis-induced PGE2 production in cecal ligation and puncture Sprague-Dawley rat model serum at 10 mg/kg, ip treated 1 hr before surgery measured after 24 hrs of surgery by ELISA; type: functional; settings: route intraperitoneal
Method in brief: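 Sprague-Dawley rats aged 6–8 weeks (3–4 per group) pretreated intraperitoneally with 10 mg/kg compound or hydrocortisone 1 h before cecal ligation and puncture, saline-resuscitated after. Blood taken from portal vein 24 h post-surgery, centrifuged 3000 rpm 20 min, serum stored at -70 °C. PGE2 measured by ELISA; average of three independent studies.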

## O=[N+]([O-])c1ccc(-c2nc3c4ccccc4c4occc4c3[nH]2)cc1
[1]
  IC50: > 10 µM
[2]
  IC50: > 10 µM
Neutrophil
  IC50: > 30 µM
Rattus norvegicus [3]
  IC50: > 30 µM
RAW264.7 [4]
  IC50: > 10 µM

## c1coc(-c2nc3c4ccccc4c4occc4c3[nH]2)c1
[1]
  IC50: 19.5 µM
[2]
  IC50: 11.3 µM
Neutrophil
  IC50: > 30 µM
Rattus norvegicus [3]
  IC50: > 30 µM
RAW264.7 [4]
  IC50: 11.9 µM
RAW264.7 [5]
  Activity: Non-toxic
RAW264.7 [6]
  inhibition: Dose-dependent effect

## O=[N+]([O-])c1ccc(-c2nc3c4ccccc4c4occc4c3[nH]2)o1
[1]
  IC50: > 30 µM
[2]
  IC50: > 30 µM
Neutrophil
  IC50: > 30 µM
Rattus norvegicus [3]
  IC50: > 30 µM
RAW264.7 [4]
  IC50: 1.5 µM
RAW264.7 [5]
  Activity: Non-toxic
RAW264.7 [6]
  inhibition: Dose-dependent effect

## c1ccc2c(c1)c1nc[nH]c1c1ccoc21
[1]
  IC50: > 30 µM
[2]
  IC50: > 30 µM
Neutrophil
  IC50: > 30 µM
Rattus norvegicus [3]
  IC50: > 30 µM
RAW264.7 [4]
  IC50: > 30 µM

## O=Cc1ccc(-c2nc3c4ccccc4c4occc4c3[nH]2)cc1
[1]
  IC50: 7.4 µM
[2]
  IC50: 5 µM
Neutrophil
  IC50: > 30 µM
Rattus norvegicus [3]
  IC50: > 30 µM
RAW264.7 [4]
  IC50: > 10 µM

## CN1CCN(CCCN2c3ccccc3Sc3ccc(C(F)(F)F)cc32)CC1 [TRIFLUOPERAZINE]
[1]
  IC50: 11.9 µM
[2]
  IC50: 12.5 µM

## CC(=N)NCc1cccc(CN)c1 [1400W]
RAW264.7 [4]
  IC50: 2.7 µM

## c1ccc2c(c1)[I+]c1ccccc1-2 [DIPHENYLENEIODONIUM CHLORIDE]
Neutrophil
  IC50: 5.2 µM
Rattus norvegicus [3]
  IC50: 4.3 µM

## c1ccc(-c2nc3c4ccccc4c4occc4c3[nH]2)cc1
[1]
  IC50: 16.3 µM
[2]
  IC50: 11.4 µM
Neutrophil
  IC50: > 30 µM
Rattus norvegicus [3]
  IC50: > 30 µM
RAW264.7 [4]
  IC50: > 10 µM

## O=[N+]([O-])c1ccc(/C=C/c2nc3c4ccccc4c4occc4c3[nH]2)o1
[1]
  IC50: > 30 µM
[2]
  IC50: > 30 µM
Neutrophil
  IC50: > 30 µM
Rattus norvegicus [3]
  IC50: > 30 µM
RAW264.7 [4]
  IC50: 1.3 µM
RAW264.7 [5]
  Activity: Non-toxic
RAW264.7 [6]
  inhibition: Dose-dependent effect
RAW264.7 [7]
  inhibition: Active
Rattus norvegicus [8]
  inhibition in vivo at 10 mg/kg: 30%
Rattus norvegicus [9]
  inhibition in vivo at 10 mg/kg: 150%
